The text below walks through data of ChEMBL document CHEMBL2311269, “Identification of benzofuran-3-yl(phenyl)methanones as novel SIRT1 inhibitors: binding mode, inhibitory mechanism and biological action” (Eur J Med Chem, 2013).

Activity calls are given as the source filed them. The rule behind the calls is not given here. Some results are limits rather than exact numbers.

The target in assay [1] is T1, NAD-dependent protein deacetylase sirtuin-1 (Homo sapiens, UniProt Q96EB6).
T1 sequence (Q96EB6 whole entry): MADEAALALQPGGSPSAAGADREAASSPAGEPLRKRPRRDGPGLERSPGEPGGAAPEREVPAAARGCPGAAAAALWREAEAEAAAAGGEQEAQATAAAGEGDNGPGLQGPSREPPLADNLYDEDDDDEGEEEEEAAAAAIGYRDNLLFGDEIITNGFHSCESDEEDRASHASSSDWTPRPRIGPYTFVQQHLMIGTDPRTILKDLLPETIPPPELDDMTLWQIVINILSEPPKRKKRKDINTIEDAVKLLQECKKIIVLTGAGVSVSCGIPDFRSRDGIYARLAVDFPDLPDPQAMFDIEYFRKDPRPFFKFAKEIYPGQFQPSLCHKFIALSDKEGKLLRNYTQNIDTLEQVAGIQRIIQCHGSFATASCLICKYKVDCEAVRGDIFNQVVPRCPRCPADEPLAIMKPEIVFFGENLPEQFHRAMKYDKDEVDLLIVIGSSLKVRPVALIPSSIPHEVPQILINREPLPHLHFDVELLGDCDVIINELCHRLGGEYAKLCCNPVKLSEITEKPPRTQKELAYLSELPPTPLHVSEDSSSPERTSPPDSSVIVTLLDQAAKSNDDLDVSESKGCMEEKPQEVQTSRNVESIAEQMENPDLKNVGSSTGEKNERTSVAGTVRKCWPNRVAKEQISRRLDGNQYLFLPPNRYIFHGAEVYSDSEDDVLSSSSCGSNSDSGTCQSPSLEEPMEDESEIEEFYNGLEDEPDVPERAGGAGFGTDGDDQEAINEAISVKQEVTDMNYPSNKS
In words: Inhibition of N-terminal His6-tagged SIRT1 coding region (156-664) (unknown origin) expressed in Escherichia coli BL21(DE3) using 31.25 uM ac-RHKKac-AMC and 750 uM NAD+ as substrate after 45 mins by fluorometric analysis.

In assay [2] the target is T2, NAD-dependent protein deacetylase sirtuin-1 (Homo sapiens, UniProt Q96EB6, F273L). In words: Inhibition of N-terminal His6-tagged SIRT1 F273L mutant (unknown origin) expressed in Escherichia coli BL21(DE3) using ac-RHKKac-AMC as substrate after 45 mins by fluorometric analysis. Put shortly:
(§1)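 Mutant SIRT1 enzyme levels were set to give the same deacetylase activity as wild type. The AMC-peptide/NAD+ fluorogenic assay ran in Tris pH 8.0 buffer for 45 min at room temperature, followed by nicotinamide stop, trypsin development and a 340/490 nm fluorescence read. IC50 was obtained by curve fitting.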

The target in assay [3] is T3, NAD-dependent protein deacetylase sirtuin-1 (Homo sapiens, UniProt Q96EB6, N346A). In words: Inhibition of N-terminal His6-tagged SIRT1 N346A mutant (unknown origin) expressed in Escherichia coli BL21(DE3) using ac-RHKKac-AMC as substrate after 45 mins by fluorometric analysis. The method in brief: as §1
Assay [4] has as its target T4, NAD-dependent protein deacetylase sirtuin-1 (Homo sapiens) (UniProt Q96EB6).
T4 sequence (whole entry): T1 sequence (Q96EB6 whole entry)
Description: Inhibition of SIRT1-mediated p53 deacetylation in human MCF7 cells after 6 hrs by Western blot analysis. The format is cell-based. Put shortly:
(§2)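 MCF-7 cells grown in DMEM with 10% fetal calf serum were treated with graded inhibitor concentrations. Lysate protein was run on a 9% gel, transferred to nitrocellulose, blocked 1 h at room temperature in 5% milk/TBST, and probed for acetyl-p53 and total p53.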
On the technique in general: In western blotting, separated proteins are transferred to a membrane and probed.

The subject of assay [5] is T5, NAD-dependent protein deacetylase sirtuin-3, mitochondrial (Homo sapiens), Q9NTG7 [L195F].
T5 sequence (whole entry): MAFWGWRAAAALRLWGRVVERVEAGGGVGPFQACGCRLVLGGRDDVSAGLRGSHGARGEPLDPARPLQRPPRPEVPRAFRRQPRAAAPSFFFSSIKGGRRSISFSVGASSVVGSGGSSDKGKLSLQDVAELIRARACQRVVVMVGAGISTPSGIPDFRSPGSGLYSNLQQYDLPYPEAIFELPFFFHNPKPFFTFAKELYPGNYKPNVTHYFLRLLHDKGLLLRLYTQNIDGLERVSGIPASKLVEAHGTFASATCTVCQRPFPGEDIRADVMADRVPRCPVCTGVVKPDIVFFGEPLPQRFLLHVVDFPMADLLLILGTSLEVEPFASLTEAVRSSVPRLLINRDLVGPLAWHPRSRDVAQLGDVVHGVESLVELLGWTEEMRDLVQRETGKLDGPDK
In words: Inhibition of N-terminal His6-tagged SIRT3 L195F mutant (unknown origin) expressed in Escherichia coli BL21(DE3) using ac-RHKKac-AMC as substrate at 50 to 100 uM after 45 mins by fluorometric analysis.

For assay [6], the target named is T4, NAD-dependent protein deacetylase sirtuin-1 (Homo sapiens). In words: Inhibition of N-terminal His6-tagged SIRT1 coding region (156-664) (unknown origin) expressed in Escherichia coli BL21(DE3) using 100 uM ac-RHKKac-AMC and 20 uM NAD+ as substrate after 45 mins by fluorometric analysis.
Assay [7] addresses T6, NAD-dependent protein deacetylase sirtuin-1 (Homo sapiens, UniProt Q96EB6, I347A). Description: Inhibition of N-terminal His6-tagged SIRT1 I347A mutant (unknown origin) expressed in Escherichia coli BL21(DE3) using ac-RHKKac-AMC as substrate after 45 mins by fluorometric analysis. Put shortly: as §1
Assay [8] has as its system MCF7. Description: Effect on p53 protein level in human MCF7 cells at 1.2 to 100 uM after 6 hrs by Western blot analysis. The format is functional, cell-based. The method in brief: as §2
Assay [9] concerns the target T4, NAD-dependent protein deacetylase sirtuin-1 (Homo sapiens). Description: Reversible inhibition of N-terminal His6-tagged SIRT1 coding region (156-664) (unknown origin) expressed in Escherichia coli BL21(DE3) using ac-RHKKac-AMC as substrate incubated at 10-fold IC50 for 30 mins followed by 100-fold dilution measured up to 40 mins by fluorometric analysis. The method in brief:
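Enzyme was preincubated with inhibitor or DMSO at room temperature for 30 min, then rapidly diluted 100-fold into reaction buffer containing NAD+ and ac-RHKK(ac)-AMC. Deacetylated product was monitored over time, and the slope of the inhibitor curve was compared with the DMSO control.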

Assay [10] concerns the target T7, NAD-dependent protein deacetylase sirtuin-1 (Homo sapiens, UniProt Q96EB6, F312L). Description: Mixed type inhibition of N-terminal His6-tagged SIRT1 F312L mutant (unknown origin) expressed in Escherichia coli BL21(DE3) using NAD+ as substrate by Lineweaver-Burk plot analysis in presence of ac-RHKKac-AMC. Put shortly:
(§3)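 Velocities of each SIRT1 point mutant were measured at varied inhibitor concentrations with NAD+ varied and peptide present. Reciprocal velocities were plotted against 1/[NAD+], the slopes were replotted versus inhibitor concentration, and Ki was taken from the x-intercepts of these secondary plots.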

The target of assay [11] is T3, NAD-dependent protein deacetylase sirtuin-1. In words: Mixed type inhibition of N-terminal His6-tagged SIRT1 N346A mutant (unknown origin) expressed in Escherichia coli BL21(DE3) using NAD+ as substrate by Lineweaver-Burk plot analysis in presence of ac-RHKKac-AMC. Put shortly:
as §3

The target in assay [12] is T2, NAD-dependent protein deacetylase sirtuin-1. Description: Mixed type inhibition of N-terminal His6-tagged SIRT1 F273L mutant (unknown origin) expressed in Escherichia coli BL21(DE3) using NAD+ as substrate by Lineweaver-Burk plot analysis in presence of ac-RHKKac-AMC. Put shortly:
as §3

The target in assay [13] is T1, NAD-dependent protein deacetylase sirtuin-1. In words: Mixed-type inhibition of N-terminal His6-tagged SIRT1 coding region (156-664) (unknown origin) expressed in Escherichia coli BL21(DE3) using NAD+ as substrate by Lineweaver-Burk plot analysis in presence of ac-RHKKac-AMC. Put shortly: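 With ac-RHKK(ac)-AMC held fixed, NAD+ was varied at several inhibitor concentrations. Fluorogenic deacetylation velocities were analysed by Lineweaver–Burk plots against NAD+ concentration.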

Assay [14] has as its target T7, NAD-dependent protein deacetylase sirtuin-1. In words: Inhibition of N-terminal His6-tagged SIRT1 F312L mutant (unknown origin) expressed in Escherichia coli BL21(DE3) using ac-RHKKac-AMC as substrate after 45 mins by fluorometric analysis. Put shortly:
as §1

The target of assay [15] is T4, NAD-dependent protein deacetylase sirtuin-1 (Homo sapiens). Description: Noncompetitive inhibition of N-terminal His6-tagged SIRT1 coding region (156-664) (unknown origin) expressed in Escherichia coli BL21(DE3) using ac-RHKKac-AMC as substrate by Lineweaver-Burk plot analysis in presence of NAD+.
In assay [16] the target is T6, NAD-dependent protein deacetylase sirtuin-1. Description: Mixed type inhibition of N-terminal His6-tagged SIRT1 I347A mutant (unknown origin) expressed in Escherichia coli BL21(DE3) using NAD+ as substrate by Lineweaver-Burk plot analysis in presence of ac-RHKKac-AMC. The method in brief: as §3

T2 sequence (Q96EB6 2-747 F273L limits assumed): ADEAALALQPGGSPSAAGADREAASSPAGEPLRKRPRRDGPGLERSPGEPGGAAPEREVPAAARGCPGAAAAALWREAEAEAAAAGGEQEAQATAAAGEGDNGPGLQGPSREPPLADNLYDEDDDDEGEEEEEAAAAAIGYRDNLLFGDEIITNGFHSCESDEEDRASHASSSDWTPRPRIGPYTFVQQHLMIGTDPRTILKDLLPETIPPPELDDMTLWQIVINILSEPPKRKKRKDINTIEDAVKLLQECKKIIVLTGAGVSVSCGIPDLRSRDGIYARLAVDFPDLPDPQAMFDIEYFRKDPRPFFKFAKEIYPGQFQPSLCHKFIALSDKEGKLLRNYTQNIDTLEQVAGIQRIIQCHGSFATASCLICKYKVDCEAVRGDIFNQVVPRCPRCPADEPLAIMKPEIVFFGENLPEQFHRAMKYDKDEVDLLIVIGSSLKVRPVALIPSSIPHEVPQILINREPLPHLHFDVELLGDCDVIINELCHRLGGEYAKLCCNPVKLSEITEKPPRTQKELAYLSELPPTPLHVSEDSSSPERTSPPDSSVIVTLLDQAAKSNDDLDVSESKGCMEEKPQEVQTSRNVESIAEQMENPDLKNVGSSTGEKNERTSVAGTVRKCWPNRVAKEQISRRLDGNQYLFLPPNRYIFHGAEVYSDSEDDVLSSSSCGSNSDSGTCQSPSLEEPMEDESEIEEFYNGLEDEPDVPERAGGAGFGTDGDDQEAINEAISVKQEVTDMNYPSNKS
T6 sequence (Q96EB6 2-747 I347A limits assumed): as the sequence (Q96EB6 2-747 F273L limits assumed) above, with L272F, I346A counted along it
T7 sequence (Q96EB6 2-747 F312L limits assumed): as the sequence (Q96EB6 2-747 F273L limits assumed) above, with L272F, F311L counted along it
T3 sequence (Q96EB6 2-747 N346A limits assumed): as the sequence (Q96EB6 2-747 F273L limits assumed) above, with L272F, N345A counted along it

For the molecule `O=C(c1ccc(OCc2ccccc2)cc1)c1coc2cc(Br)c(O)c(Br)c12`, the IC50 – broadly, the point on the concentration scale where inhibition reaches its midpoint – in assay [1] was more than 300 µM.

Regarding `COc1ccc(OC)c(C(=O)c2coc3ccc(O)cc23)c1`, the IC50 in assay [1] is more than 300 µM.

Take `O=C(c1cc(O)ccc1O)c1coc2ccc(O)cc12`: the IC50 in [2] amounted to 491 µM; in assay [3], 283 µM; in [7] it was 421 µM; in [1] it was 2.8 µM; in [14], 550 µM. The inhibition entry in assay [4] was “Dose-dependent effect”. Also, the inhibition entry in assay [5], in [6], in [9] and in [15] was “Active” in each case. The outcome in assay [8] was inactive. The Ki (commonly a measure of affinity in units of concentration, obtained from inhibition or displacement) was found to be 254 µM in assay [10]; 253 µM in assay [11]; 219 µM in [12]; 0.8 µM in assay [13]; 174 µM in assay [16].

In assay [1], `COc1ccc(O)c(C(=O)c2coc3ccc(O)cc23)c1` came in with a 50% inhibitory concentration (IC50) of 45.1 µM.

With `Cc1ccc(C(=O)c2coc3c2cc(O)c2ccccc23)cc1`, the IC50 in assay [1] is more than 300 µM.

On to `O=C(c1ccc(Br)cc1)c1coc2ccc(O)cc12`, for which half-maximal inhibition in assay [1] (IC50) required 240 µM.

As for `O=C(c1ccc(Br)cc1)c1coc2c1cc(O)c1ccccc12`, in assay [1], the IC50 was 146 µM.

For the molecule `O=C(c1ccccc1)c1coc2cc(Br)c(O)c(Br)c12`, the half-maximal inhibitory concentration (IC50) in assay [1] came out at 198 µM.

`COc1ccc(OC)c(C(=O)c2coc3ccc(OC(C)=O)cc23)c1` registered a half-maximal inhibitory concentration (IC50) in assay [1] of more than 300 µM.

In [1], `COc1cc2c(C(=O)c3ccc(Br)cc3)c(C)oc2c2ccccc12` returned a half-maximal inhibitory concentration (IC50) of more than 300 µM.

Turning to `Cc1cc2occ(C(=O)c3ccc(Cl)cc3)c2cc1O`, inhibition in assay [1] was half-maximal at 88 µM (IC50).

`COc1ccc(O)cc1C(=O)c1coc2ccc(O)cc12`: the half-maximal inhibitory concentration (IC50) in assay [1] worked out at 41.7 µM.

`CC(=O)Oc1ccc2occ(C(=O)c3ccccc3)c2c1`: the IC50 in assay [1] is more than 300 µM.

The molecule `O=C(c1ccccc1O)c1coc2ccc(O)cc12` had an IC50 in assay [1] of 71.4 µM.

In the case of `O=C(c1ccccc1)c1coc2ccc(O)c(CN3CCOCC3)c12`, the half-inhibitory concentration (IC50) in assay [1] is more than 300 µM.

As for `COc1ccc(OC)c(C(=O)c2coc3ccc(O)c(CN4CCOCC4)c23)c1`, the half-inhibitory concentration (IC50) in assay [1] is more than 300 µM.

As for `O=C(c1ccccc1)c1coc2c1cc(O)c1ccccc12`, in assay [1], the half-inhibitory concentration (IC50) was more than 300 µM.

On to `Cc1oc2ccc(O)cc2c1C(=O)c1ccc(Br)cc1`, for which, in assay [1], 243 µM corresponded to half-maximal inhibition (IC50).

In turn, `COc1ccc(C(=O)c2coc3c2cc(O)c2ccccc23)cc1` gave an IC50 in assay [1] of 256 µM.

Consider `COc1ccc(OC)c(C(=O)c2coc3cc(Br)c(O)c(Br)c23)c1`, for which, in [1], the IC50 is more than 300 µM.

With `O=C(c1cccc(O)c1)c1coc2ccc(O)cc12`, half-maximal inhibition in assay [1] (IC50) was put at 31.2 µM.
